Test results as given in ChEMBL document CHEMBL1125563, “Selective, centrally acting serotonin 5-HT2 antagonists. 1. 2- and 6-substituted 1-phenyl-3-(4-piperidinyl)-1H-indoles” (J Med Chem, 1992).

Tests used:
[1] = target: T1, Adrenergic receptor alpha-1 (Rattus norvegicus, UniProt P15823+P23944+P43140); test: Displacement of [3H]prazosin from Alpha-1 adrenergic receptor of whole rat brain membranes; assay type: cell membranes, Membrane
T1 sequence (P15823 whole entry): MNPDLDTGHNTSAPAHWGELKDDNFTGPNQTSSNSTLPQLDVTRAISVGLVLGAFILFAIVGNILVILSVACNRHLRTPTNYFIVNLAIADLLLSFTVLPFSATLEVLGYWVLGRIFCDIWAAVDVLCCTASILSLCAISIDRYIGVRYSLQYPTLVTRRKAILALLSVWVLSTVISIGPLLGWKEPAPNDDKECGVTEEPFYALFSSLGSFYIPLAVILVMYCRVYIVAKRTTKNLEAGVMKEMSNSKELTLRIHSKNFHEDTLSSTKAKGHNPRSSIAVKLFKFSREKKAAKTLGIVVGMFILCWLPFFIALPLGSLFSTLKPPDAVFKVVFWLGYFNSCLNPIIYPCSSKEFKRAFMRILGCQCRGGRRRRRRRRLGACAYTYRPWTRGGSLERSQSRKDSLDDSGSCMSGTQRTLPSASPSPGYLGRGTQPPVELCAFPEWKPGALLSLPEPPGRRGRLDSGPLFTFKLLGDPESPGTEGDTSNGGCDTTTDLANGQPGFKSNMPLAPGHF
T1 sequence (P23944 whole entry): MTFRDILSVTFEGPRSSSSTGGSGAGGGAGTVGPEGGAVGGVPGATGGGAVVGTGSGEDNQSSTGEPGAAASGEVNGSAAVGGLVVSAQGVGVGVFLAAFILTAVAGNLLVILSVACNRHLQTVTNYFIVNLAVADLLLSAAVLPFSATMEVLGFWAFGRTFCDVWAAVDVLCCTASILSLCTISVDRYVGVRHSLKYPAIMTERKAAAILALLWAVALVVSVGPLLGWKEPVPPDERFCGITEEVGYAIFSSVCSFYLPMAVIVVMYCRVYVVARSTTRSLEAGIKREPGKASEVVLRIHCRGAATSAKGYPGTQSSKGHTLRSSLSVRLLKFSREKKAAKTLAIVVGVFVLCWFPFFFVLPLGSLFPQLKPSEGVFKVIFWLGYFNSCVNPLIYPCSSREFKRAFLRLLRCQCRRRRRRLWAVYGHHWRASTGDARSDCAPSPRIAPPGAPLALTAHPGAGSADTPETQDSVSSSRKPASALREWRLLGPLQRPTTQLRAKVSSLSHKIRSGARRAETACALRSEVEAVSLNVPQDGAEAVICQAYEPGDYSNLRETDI
T1 sequence (P43140 whole entry): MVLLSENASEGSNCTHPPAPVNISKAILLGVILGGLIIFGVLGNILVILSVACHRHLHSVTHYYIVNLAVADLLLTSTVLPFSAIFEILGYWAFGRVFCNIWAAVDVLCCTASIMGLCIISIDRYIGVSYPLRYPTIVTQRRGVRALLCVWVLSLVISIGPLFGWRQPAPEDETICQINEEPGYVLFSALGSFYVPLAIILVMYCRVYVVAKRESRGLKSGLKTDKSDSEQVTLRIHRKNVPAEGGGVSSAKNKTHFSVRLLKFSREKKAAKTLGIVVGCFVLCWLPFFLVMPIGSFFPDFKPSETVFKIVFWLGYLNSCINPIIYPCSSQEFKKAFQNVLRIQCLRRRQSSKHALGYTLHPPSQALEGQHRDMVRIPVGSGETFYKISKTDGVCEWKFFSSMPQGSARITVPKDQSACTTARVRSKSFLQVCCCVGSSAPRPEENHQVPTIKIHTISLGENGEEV
In short: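 α1 adrenoceptor binding measured as displacement of [3H]prazosin from whole rat brain membranes. Five test-drug concentrations spanning three decades in triplicate, two full curves; IC50 from log concentration-effect curves, logarithmic mean of at least two determinations.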

Rattus norvegicus [2] = test: Compound was evaluated for the inhibition of quipazine-induced head twitches after 2 h (administered subcutaneously); 0.011-0.12; assay type: functional; conditions: sc
Rattus norvegicus [3] = test: Compound was evaluated for the inhibition of quipazine-induced head twitches after 24 hr (administered perorally); 0.12-0.57; assay type: functional; conditions: po
Rattus norvegicus [4] = test: Compound was evaluated for the inhibition of pergolide-induced reactions after 2 hr (administered subcutaneously); 1.8-14.4; assay type: functional; conditions: sc
In short: (§1)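 Male Wistar rats with unilateral 6-OHDA lesions; test drug sc 2 h before pergolide (0.05 µmol/kg sc) to induce contralateral circling. Effect of each dose expressed as percent of mean of control sessions 1 week before and 1 week after, per rat; at least four rats per dose; ED50 by log-probit analysis.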

Mus musculus [5] = organism: Mus musculus; test: Compound was evaluated for the inhibition of isolation-induced aggression at a threshold of 180 seconds; 1.1-2.6; assay type: functional
In short: (§2)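 Isolated male NMRI mice (3 weeks) trained to attack a nonaggressive intruder of the same strain; only mice with attack latency <25 s included. Pretested just before dosing and 2 h after sc test substance; observation maximum 180 s; at least eight mice per dose.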

Mus musculus [6] = organism: Mus musculus; test: Compound was evaluated for the inhibition of isolation-induced aggression at a threshold of, 90 seconds; 1.3-2.9; assay type: functional; in short: as §2
[7] = target: Serotonin 2 (5-HT2) receptor (Rattus norvegicus, UniProt P30994+P08909+P14842); test: Displacement of [3H]ketanserin from 5-hydroxytryptamine 2 receptor from rat cortical membranes.; assay type: cell membranes, Membrane
In short: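 [3H]ketanserin displacement from rat cortical membranes (5-HT2). Five concentrations across three decades in triplicate, two full curves; IC50 estimated on a log-concentration scale, given as logarithmic mean of at least two determinations.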

Rattus norvegicus [8] = test: Compound was evaluated for the inhibition of quipazine-induced head twitches after 24 hr (administered subcutaneously); 0.014-0.48; conditions: sc
D(2) dopamine receptor = D(2) dopamine receptor (Rattus norvegicus, UniProt P61169); test: Displacement of [3H]-spiperone from Dopamine receptor D2 from rat striatal membranes; assay type: cell membranes, Membrane
Chain of D(2) dopamine receptor (P61169 whole entry): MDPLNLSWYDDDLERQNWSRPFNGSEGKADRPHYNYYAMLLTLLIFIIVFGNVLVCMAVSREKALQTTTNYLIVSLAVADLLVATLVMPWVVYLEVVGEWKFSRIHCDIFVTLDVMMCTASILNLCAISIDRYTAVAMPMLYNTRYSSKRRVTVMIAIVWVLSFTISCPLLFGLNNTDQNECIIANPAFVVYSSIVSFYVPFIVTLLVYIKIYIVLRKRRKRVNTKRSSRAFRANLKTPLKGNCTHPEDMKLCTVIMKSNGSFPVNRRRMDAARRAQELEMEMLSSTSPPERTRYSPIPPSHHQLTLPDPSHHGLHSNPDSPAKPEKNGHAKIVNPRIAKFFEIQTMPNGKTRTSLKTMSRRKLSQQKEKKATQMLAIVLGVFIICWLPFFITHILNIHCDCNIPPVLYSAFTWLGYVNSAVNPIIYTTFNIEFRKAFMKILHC
In short: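 [3H]spiperone displacement from rat striatal membranes (D2). Five test-drug concentrations over three decades, in triplicate, two full curves; IC50 from log concentration-effect curves, reported as logarithmic mean of at least two determinations.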

Rattus norvegicus [9] = test: Compound was evaluated for the inhibition of quipazine-induced head twitches after 2 hr (administered subcutaneously); 0.012-0.095; assay type: functional; conditions: sc
Rattus norvegicus [10] = test: Compound was evaluated for the inhibition of pergolide-induced reactions after 2 hr (administered subcutaneously); 12-50; assay type: functional; conditions: sc; in short: as §1
Rattus norvegicus [11] = test: Compound was evaluated for the inhibition of quipazine-induced head twitches after 24 hr (administered perorally); 0.0091-0.16; conditions: po
Rattus norvegicus [12] = test: Compound was evaluated for the inhibition of quipazine-induced head twitches after 2 hr (administered subcutaneously); 0.072-0.45; assay type: functional; conditions: sc
Rattus norvegicus [13] = test: Compound was evaluated for the inhibition of quipazine-induced head twitches after 24 h (administered perorally); 0.031-0.20; assay type: functional; conditions: po
Rattus norvegicus [14] = test: Compound was evaluated for the inhibition of pergolide-induced reactions after 2 hr (administered subcutaneously); 9.7-87; assay type: functional; conditions: sc; in short: as §1
Rattus norvegicus [15] = test: Compound was evaluated for the inhibition of pergolide-induced reactions after 2 hr (administered subcutaneously); 9.7-87; conditions: sc
Mus musculus [16] = organism: Mus musculus; test: Compound was evaluated for the inhibition of isolation-induced aggression at a threshold of 180 seconds; 2.3-12.4; assay type: functional
Mus musculus [17] = organism: Mus musculus; test: Compound was evaluated for the inhibition of isolation-induced aggression at a threshold of, 90 seconds; 3.5-18.4; assay type: functional
Rattus norvegicus [18] = test: Compound was evaluated for the inhibition of quipazine-induced head twitches after 2 hr (administered subcutaneously); 0.056-0.18; assay type: functional; conditions: sc
Rattus norvegicus [19] = test: Compound was evaluated for the inhibition of quipazine-induced head twitches after 24 hr (administered subcutaneously); 0.35-2.7; assay type: functional; conditions: sc
Rattus norvegicus [20] = test: Compound was evaluated for the inhibition of pergolide-induced reactions after 2 hr (administered subcutaneously); assay type: functional; conditions: sc; in short: as §1
Mus musculus [21] = organism: Mus musculus; test: Compound was evaluated for the inhibition of isolation-induced aggression at a threshold of 180 seconds
Mus musculus [22] = organism: Mus musculus; test: Compound was evaluated for the inhibition of isolation-induced aggression at a threshold of, 90 seconds
[23] = target: T2, Alpha-1A adrenergic receptor (Rattus norvegicus, UniProt P43140); test: Compound was tested for the displacement of [3H]prazosin from alpha-1 adrenergic receptor of rat whole brain membranes
T2 sequence (P43140 whole entry): T1 sequence (P43140 whole entry)

`O=C1NCCN1CCN1CCC(c2cn(-c3ccc(F)cc3)c3ccccc23)CC1` was tested, and the IC50 [1] was 3 nM, the ED50 (Rattus norvegicus [2]) was 0.036 µmol/kg and the ED50 (Rattus norvegicus [3]) was 0.26 µmol/kg. The ED50 (Rattus norvegicus [4]) was 5.1 µmol/kg, the ED50 (Mus musculus [5]) was 1.7 µmol/kg and the ED50 (Mus musculus [6]) was 1.9 µmol/kg. It also gave an IC50 [7] of 0.72 nM and an ED50 (Rattus norvegicus [8]) of 0.082 µmol/kg.
With `O=C1NCCN1CCN1CCC(c2cn(-c3ccc(F)cc3)c3cc(F)ccc23)CC1` the IC50 [1] was 2.2 nM, the IC50 (D(2) dopamine receptor) was 36 nM and the ED50 (Rattus norvegicus [9]) was 0.034 µmol/kg. For the same compound, the ED50 (Rattus norvegicus [10]) was 25 µmol/kg, the IC50 [7] was 0.73 nM and the ED50 (Rattus norvegicus [11]) was 0.038 µmol/kg.
In the case of `Cc1c(C2CCN(CCN3CCNC3=O)CC2)c2ccccc2n1-c1ccc(F)cc1`, the IC50 [1] is reported as 76 nM, the ED50 (Rattus norvegicus [12]) is reported as 0.18 µmol/kg and the ED50 (Rattus norvegicus [13]) is reported as 0.078 µmol/kg. For the same compound, the ED50 (Rattus norvegicus [14]) was 29 µmol/kg, the IC50 [7] was 0.59 nM and the ED50 (Rattus norvegicus [15]) was 29 µmol/kg.
For `c1cc2c(c(N3CCNCC3)c1)OCCO2` [ELTOPRAZINE], the ED50 (Mus musculus [16]) was 5.4 µmol/kg and the ED50 (Mus musculus [17]) was 8 µmol/kg.
With `Cc1nc2sccn2c(=O)c1CCN1CCC(=C(c2ccc(F)cc2)c2ccc(F)cc2)CC1` [RITANSERIN] the ED50 (Rattus norvegicus [18]) was 0.1 µmol/kg, the ED50 (Rattus norvegicus [19]) was 0.98 µmol/kg and the ED50 (Rattus norvegicus [20]) was greater than 21 µmol/kg. It also gave an ED50 (Mus musculus [21]) greater than 10 µmol/kg, an ED50 (Mus musculus [22]) greater than 10 µmol/kg and an IC50 [23] of 47 nM.
